# The source made the active and inactive calls. The calls are words filed in the database; no cut-off is given here.
# Assays:
# [1] = target: T1, Toll-like receptor 7 (Homo sapiens) (UniProt Q9NYK1); assay: Activation of human TLR7 expressed in HEK293XL assessed as induction of NF-kappaB activity by reporter gene assay
# T1 sequence (whole entry): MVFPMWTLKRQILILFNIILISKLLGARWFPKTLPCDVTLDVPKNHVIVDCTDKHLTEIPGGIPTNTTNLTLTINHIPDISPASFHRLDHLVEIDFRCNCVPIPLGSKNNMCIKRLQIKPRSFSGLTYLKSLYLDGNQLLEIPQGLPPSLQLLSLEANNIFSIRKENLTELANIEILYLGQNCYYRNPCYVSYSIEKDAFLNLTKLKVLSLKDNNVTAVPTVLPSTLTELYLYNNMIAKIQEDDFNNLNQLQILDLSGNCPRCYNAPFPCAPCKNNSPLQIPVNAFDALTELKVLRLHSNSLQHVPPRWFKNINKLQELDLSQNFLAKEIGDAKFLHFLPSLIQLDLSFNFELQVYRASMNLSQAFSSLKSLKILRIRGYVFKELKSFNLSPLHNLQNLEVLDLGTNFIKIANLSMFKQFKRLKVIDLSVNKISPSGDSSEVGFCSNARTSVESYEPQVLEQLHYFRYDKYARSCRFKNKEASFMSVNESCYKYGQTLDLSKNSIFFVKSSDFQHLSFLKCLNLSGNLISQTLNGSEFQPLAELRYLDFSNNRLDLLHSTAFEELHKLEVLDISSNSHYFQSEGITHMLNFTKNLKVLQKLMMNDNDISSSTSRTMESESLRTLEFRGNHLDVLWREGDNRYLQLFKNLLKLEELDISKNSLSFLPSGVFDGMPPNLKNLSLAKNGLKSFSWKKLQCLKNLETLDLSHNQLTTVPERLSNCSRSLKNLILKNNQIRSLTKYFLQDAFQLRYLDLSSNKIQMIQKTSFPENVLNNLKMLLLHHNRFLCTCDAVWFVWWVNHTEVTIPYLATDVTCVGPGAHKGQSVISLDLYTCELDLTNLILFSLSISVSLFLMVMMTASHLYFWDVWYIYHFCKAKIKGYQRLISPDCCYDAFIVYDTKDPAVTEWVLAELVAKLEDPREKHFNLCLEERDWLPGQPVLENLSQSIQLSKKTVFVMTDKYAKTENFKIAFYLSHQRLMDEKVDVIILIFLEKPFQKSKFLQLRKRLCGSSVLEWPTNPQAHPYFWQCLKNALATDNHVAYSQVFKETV
# Procedure, shortened: (§1)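 HEK293 cells stably expressing human TLR7 or TLR8, transiently transfected with SEAP reporter plasmid; medium replaced, SIMRA compounds added, 18 h incubation. Supernatant SEAP measured by QuantiBlue; expressed as fold increase in NF-κB activity over PBS control. Tabulated data at 50 μg/mL, representative of three independent experiments.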
# [2] = target: T2, Toll-like receptor 8 (Homo sapiens) (UniProt Q9NR97); assay: Activation of human TLR8 expressed in HEK293XL assessed as induction of NF-kappaB activity by reporter gene assay; procedure, shortened: as §1
# T2 sequence (whole entry): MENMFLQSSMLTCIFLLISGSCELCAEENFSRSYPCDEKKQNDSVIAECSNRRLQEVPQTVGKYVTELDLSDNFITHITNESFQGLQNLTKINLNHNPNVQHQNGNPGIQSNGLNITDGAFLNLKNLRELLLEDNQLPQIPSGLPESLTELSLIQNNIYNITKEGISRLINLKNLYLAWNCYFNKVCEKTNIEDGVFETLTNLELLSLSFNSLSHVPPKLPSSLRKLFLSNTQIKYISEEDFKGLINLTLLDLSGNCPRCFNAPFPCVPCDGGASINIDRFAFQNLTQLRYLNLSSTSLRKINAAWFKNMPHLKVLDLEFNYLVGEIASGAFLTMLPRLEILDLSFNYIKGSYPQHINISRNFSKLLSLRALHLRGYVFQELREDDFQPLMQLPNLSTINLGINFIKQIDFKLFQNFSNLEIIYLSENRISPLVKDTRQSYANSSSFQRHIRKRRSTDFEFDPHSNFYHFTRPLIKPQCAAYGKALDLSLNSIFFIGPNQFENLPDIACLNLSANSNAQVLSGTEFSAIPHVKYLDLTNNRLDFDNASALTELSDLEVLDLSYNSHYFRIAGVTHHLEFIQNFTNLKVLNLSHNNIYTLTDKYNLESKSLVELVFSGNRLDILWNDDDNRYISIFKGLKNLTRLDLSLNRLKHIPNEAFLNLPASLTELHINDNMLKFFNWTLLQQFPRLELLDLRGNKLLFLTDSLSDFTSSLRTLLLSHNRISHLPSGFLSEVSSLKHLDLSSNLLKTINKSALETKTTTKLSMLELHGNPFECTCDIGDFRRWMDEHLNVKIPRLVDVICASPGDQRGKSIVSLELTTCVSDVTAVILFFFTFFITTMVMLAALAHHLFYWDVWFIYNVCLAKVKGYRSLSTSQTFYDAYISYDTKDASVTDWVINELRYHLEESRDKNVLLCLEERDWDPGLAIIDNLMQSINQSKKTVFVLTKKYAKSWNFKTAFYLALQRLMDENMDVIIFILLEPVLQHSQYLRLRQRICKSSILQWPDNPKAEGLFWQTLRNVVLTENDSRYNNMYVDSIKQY
Compound,Activity [1],Activity [2]
Nc1ccn([C@@H]2O[C@H](COP(=O)(S)O[C@H]3[C@@H](O)[C@H](n4cnc5c(N)ncnc54)O[C@@H]3CO)[C@@H](OP(=O)(S)OC[C@H]3O[C@@H](n4ccc(=O)[nH]c4=O)[C@H](O)[C@@H]3OP(=O)(S)OC[C@H]3O[C@@H](n4ccc(=O)[nH]c4=O)[C@H](O)[C@@H]3OP(=O)(S)OC[C@H]3O[C@@H](n4ccc5c(=O)[nH]c(N)nc54)[C@H](O)[C@@H]3OP(=O)(S)OC[C@H]3O[C@@H](n4cnc5c(N)ncnc54)[C@H](O)[C@@H]3OP(=O)(S)OC[C@H]3O[C@@H](n4ccc(N)nc4=O)[C@H](O)[C@@H]3OP(=O)(S)OC[C@H]3O[C@@H](n4ccc5c(=O)[nH]c(N)nc54)[C@H](O)[C@@H]3OP(=O)(S)OC[C@H]3O[C@@H](n4cnc5c(N)ncnc54)[C@H](O)[C@@H]3OP(=O)(S)OC[C@H]3O[C@@H](n4ccc(=O)[nH]c4=O)[C@H](O)[C@@H]3OP(=O)(S)OC[C@H]3O[C@@H](n4ccc(=O)[nH]c4=O)[C@H](O)[C@@H]3OP(=O)(S)OCC(O)COP(=O)(S)O[C@H]3[C@@H](O)[C@H](n4ccc(=O)[nH]c4=O)O[C@@H]3COP(=O)(S)O[C@H]3[C@@H](O)[C@H](n4ccc(=O)[nH]c4=O)O[C@@H]3COP(=O)(S)O[C@H]3[C@@H](O)[C@H](n4cnc5c(N)ncnc54)O[C@@H]3COP(=O)(S)O[C@H]3[C@@H](O)[C@H](n4ccc5c(=O)[nH]c(N)nc54)O[C@@H]3COP(=O)(S)O[C@H]3[C@@H](O)[C@H](n4ccc(N)nc4=O)O[C@@H]3COP(=O)(S)O[C@H]3[C@@H](O)[C@H](n4cnc5c(N)ncnc54)O[C@@H]3COP(=O)(S)O[C@H]3[C@@H](O)[C@H](n4ccc5c(=O)[nH]c(N)nc54)O[C@@H]3COP(=O)(S)O[C@H]3[C@@H](O)[C@H](n4ccc(=O)[nH]c4=O)O[C@@H]3COP(=O)(S)O[C@H]3[C@@H](O)[C@H](n4ccc(=O)[nH]c4=O)O[C@@H]3COP(=O)(S)O[C@H]3[C@@H](O)[C@H](n4ccc(N)nc4=O)O[C@@H]3COP(=O)(S)O[C@H]3[C@@H](O)[C@H](n4cnc5c(N)ncnc54)O[C@@H]3CO)[C@H]2O)c(=O)n1 (some centres undefined),Active,Active
Nc1ccn([C@@H]2O[C@H](COP(=O)(S)O[C@H]3[C@@H](O)[C@H](n4cnc5c(N)ncnc54)O[C@@H]3CO)[C@@H](OP(=O)(S)OC[C@H]3O[C@@H](n4ccc(=O)[nH]c4=O)[C@H](O)[C@@H]3OP(=O)(S)OC[C@H]3O[C@@H](n4ccc(=O)[nH]c4=O)[C@H](O)[C@@H]3OP(=O)(S)OC[C@H]3O[C@@H](n4ccc5c(=O)[nH]c(N)nc54)[C@H](O)[C@@H]3OP(=O)(S)OC[C@H]3O[C@@H](n4cnc5c(N)ncnc54)[C@H](O)[C@@H]3OP(=O)(S)OC[C@H]3O[C@@H](n4cnc5c(N)ncnc54)[C@H](O)[C@@H]3OP(=O)(S)OC[C@H]3O[C@@H](n4ccc5c(=O)[nH]c(N)nc54)[C@H](O)[C@@H]3OP(=O)(S)OC[C@H]3O[C@@H](n4ccc(N)nc4=O)[C@H](O)[C@@H]3OP(=O)(S)OC[C@H]3O[C@@H](n4ccc(=O)[nH]c4=O)[C@H](O)[C@@H]3OP(=O)(S)OC[C@H]3O[C@@H](n4ccc(=O)[nH]c4=O)[C@H](O)[C@@H]3OP(=O)(S)OCC(O)COP(=O)(S)O[C@H]3[C@@H](O)[C@H](n4ccc(=O)[nH]c4=O)O[C@@H]3COP(=O)(S)O[C@H]3[C@@H](O)[C@H](n4ccc(=O)[nH]c4=O)O[C@@H]3COP(=O)(S)O[C@H]3[C@@H](O)[C@H](n4ccc(N)nc4=O)O[C@@H]3COP(=O)(S)O[C@H]3[C@@H](O)[C@H](n4ccc5c(=O)[nH]c(N)nc54)O[C@@H]3COP(=O)(S)O[C@H]3[C@@H](O)[C@H](n4cnc5c(N)ncnc54)O[C@@H]3COP(=O)(S)O[C@H]3[C@@H](O)[C@H](n4cnc5c(N)ncnc54)O[C@@H]3COP(=O)(S)O[C@H]3[C@@H](O)[C@H](n4ccc5c(=O)[nH]c(N)nc54)O[C@@H]3COP(=O)(S)O[C@H]3[C@@H](O)[C@H](n4ccc(=O)[nH]c4=O)O[C@@H]3COP(=O)(S)O[C@H]3[C@@H](O)[C@H](n4ccc(=O)[nH]c4=O)O[C@@H]3COP(=O)(S)O[C@H]3[C@@H](O)[C@H](n4ccc(N)nc4=O)O[C@@H]3COP(=O)(S)O[C@H]3[C@@H](O)[C@H](n4cnc5c(N)ncnc54)O[C@@H]3CO)[C@H]2O)c(=O)n1 (some centres undefined),Active,Active
